Measurements published in ChEMBL document CHEMBL1944511, “Bakuchiol derivatives as novel and potent cytotoxic agents: a report” (Eur J Med Chem, 2012).

What was measured:
Type in all cases: functional
MCF7 [1] = test: Growth inhibition of human MCF7 cells at 50 uM after 48 hrs by sulpharhodamine B assay; conditions: MCF7, 48 h, read-out: GI
In short: (§1)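 This is the SRB protein-stain assay on adherent cells in RPMI-1640/MEM with 10% FCS. Each compound in DMSO (vehicle <0.2%) was applied at a single fixed concentration for 48 h. Cells were fixed with TCA and stained with SRB, and the dye was solubilised in Tris and read at 570/620 nm. Percent growth inhibition is relative to vehicle-treated controls, reported as mean ± SD of three experiments run in triplicate.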

A549 [2] = test: Growth inhibition of human A549 cells at 50 uM after 48 hrs by sulpharhodamine B assay; conditions: A549, 48 h, read-out: GI; in short: as §1
PC-3 [3] = test: Growth inhibition of human PC3 cells at 50 uM after 48 hrs by sulpharhodamine B assay; conditions: PC-3, 48 h, read-out: GI
In short: (§2)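 Cells grown in RPMI-1640/MEM with 10% FCS, penicillin/streptomycin, 37 °C, 5% CO2. Seeded in 96-well plates, allowed to adhere overnight, then exposed 48 h to analogs in DMSO (vehicle <0.2% in controls). TCA-fixed, stained with 0.4% SRB in 1% acetic acid, dye solubilized in 10 mM Tris base, OD 570 nm (ref 620 nm). Mean ± SD of three experiments run in triplicate.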

OVCAR-5 [4] = test: Growth inhibition of human OVCAR5 cells at 50 uM after 48 hrs by sulpharhodamine B assay; conditions: OVCAR-5, 48 h, read-out: GI; in short: as §1
IMR-32 [5] = test: Growth inhibition of human IMR32 cells at 50 uM after 48 hrs by sulpharhodamine B assay; conditions: IMR-32, 48 h, read-out: GI; in short: as §1
HeLa [6] = test: Growth inhibition of human HeLa cells at 50 uM after 48 hrs by sulpharhodamine B assay; conditions: read-out: GI; in short: as §1
THP-1 [7] = test: Growth inhibition of human THP1 cells at 50 uM after 48 hrs by sulpharhodamine B assay; conditions: THP-1, 48 h, read-out: GI; in short: as §2
MCF7 [8] = test: Growth inhibition of human MCF7 cells at 30 uM after 48 hrs by sulpharhodamine B assay; conditions: MCF7, 48 h, read-out: GI; in short: as §1
A549 [9] = test: Growth inhibition of human A549 cells at 30 uM after 48 hrs by sulpharhodamine B assay; conditions: A549, 48 h, read-out: GI; in short: as §1
PC-3 [10] = test: Growth inhibition of human PC3 cells at 30 uM after 48 hrs by sulpharhodamine B assay; conditions: PC-3, 48 h, read-out: GI; in short: as §2
OVCAR-5 [11] = test: Growth inhibition of human OVCAR5 cells at 30 uM after 48 hrs by sulpharhodamine B assay; conditions: OVCAR-5, 48 h, read-out: GI; in short: as §1
IMR-32 [12] = test: Growth inhibition of human IMR32 cells at 30 uM after 48 hrs by sulpharhodamine B assay; conditions: IMR-32, 48 h, read-out: GI; in short: as §1
HeLa [13] = test: Growth inhibition of human HeLa cells at 30 uM after 48 hrs by sulpharhodamine B assay; conditions: read-out: GI; in short: as §1
THP-1 [14] = test: Growth inhibition of human THP1 cells at 30 uM after 48 hrs by sulpharhodamine B assay; conditions: THP-1, 48 h, read-out: GI; in short: as §2
HEp-2 [15] = test: Growth inhibition of human Hep2 cells at 50 uM after 48 hrs by sulpharhodamine B assay; conditions: HEp-2, 48 h, read-out: GI; in short: as §1
HEp-2 [16] = test: Growth inhibition of human Hep2 cells at 30 uM after 48 hrs by sulpharhodamine B assay; conditions: HEp-2, 48 h, read-out: GI; in short: as §1

| Compound | inhibition of growth at 50 µM (MCF7 [1]) [%] | inhibition of growth at 50 µM (A549 [2]) [%] | inhibition of growth at 50 µM (PC-3 [3]) [%] | inhibition of growth at 50 µM (OVCAR-5 [4]) [%] | inhibition of growth at 50 µM (IMR-32 [5]) [%] | inhibition of growth at 50 µM (HeLa [6]) [%] | inhibition of growth at 50 µM (THP-1 [7]) [%] | inhibition of growth at 30 µM (MCF7 [8]) [%] | inhibition of growth at 30 µM (A549 [9]) [%] | inhibition of growth at 30 µM (PC-3 [10]) [%] | inhibition of growth at 30 µM (OVCAR-5 [11]) [%] | inhibition of growth at 30 µM (IMR-32 [12]) [%] | inhibition of growth at 30 µM (HeLa [13]) [%] | inhibition of growth at 30 µM (THP-1 [14]) [%] | inhibition of growth at 50 µM (HEp-2 [15]) [%] | inhibition of growth at 30 µM (HEp-2 [16]) [%] |
| --- | --- | --- | --- | --- | --- | --- | --- | --- | --- | --- | --- | --- | --- | --- | --- | --- |
| CC[C@](C)(CCCC(C)C)CCc1ccc(O)cc1 | 46 | 49 | 40 | 43 | 53 | 42 | 58 |  |  |  |  |  |  |  |  |  |
| C=C[C@@](C)(/C=C/c1ccc(OC(=O)CCCCC)cc1)CCC=C(C)C | 18 | 58 | 28 | 13 | 19 | 50 | 54 |  |  |  |  |  |  |  |  |  |
| C=C[C@@](C)(/C=C/c1ccc(O)c([N+](=O)[O-])c1)CCC=C(C)C | 49 | 52 | 52 | 55 | 50 | 49 | 55 |  |  |  |  |  |  |  |  |  |
| C=C[C@@](C)(/C=C/c1ccc(OC(=O)CCCCCCC)cc1)CCC=C(C)C | 12 | 15 | 22 | 42 | 51 | 53 | 62 |  |  |  |  |  |  |  |  |  |
| C=C[C@@](C)(/C=C/c1ccc(O)cc1)CCC1OC1(C)C (stereo not given in full) | 33 | 44 | 46 | 12 | 59 | 32 | 52 |  |  |  |  |  |  |  |  |  |
| C=C[C@@](C)(/C=C/c1ccc(OC(=O)CCCCCCCCC)cc1)CCC=C(C)C | 10 | 48 | 50 | 42 | 52 | 50 | 52 | 12 | 33 | 27 | 29 | 22 | 24 | 39 | 30 | 16 |
| CC(C)=CCCC(C)(/C=C/c1ccc(O)cc1)/C=C/c1ccc(O)cc1 | 31 | 33 | 32 | 33 | 30 | 32 | 66 |  |  |  |  |  |  |  |  |  |
| CCCOc1ccc(/C=C/[C@@](C)(/C=C/c2ccc(O)cc2)CCC=C(C)C)cc1Cl | 47 | 5 | 7 | 12 | 8 | 4 | 20 |  |  |  |  |  |  |  |  |  |
| CC[C@](C)(CCCC(C)C)CCc1cc(Br)c(O)c(Br)c1 | 42 | 40 | 50 | 8 | 21 | 42 | 51 |  |  |  |  |  |  |  |  |  |
| C=C[C@@](C)(/C=C/c1ccc(OC(=O)CCC)cc1)CCC=C(C)C | 20 | 50 | 38 | 41 | 54 | 36 | 54 |  |  |  |  |  |  |  |  |  |
| COc1ccc(/C=C/[C@@](C)(/C=C/c2ccc(O)cc2)CCC=C(C)C)cc1C=O | 36 | 32 | 34 | 33 | 35 | 31 | 45 |  |  |  |  |  |  |  |  |  |
| C=C[C@@](C)(/C=C/c1ccc(O)c(N)c1)CCC=C(C)C | 17 | 41 | 28 | 33 | 39 | 48 | 48 |  |  |  |  |  |  |  |  |  |
| COc1ccccc1/C=C/[C@@](C)(/C=C/c1ccc(O)cc1)CCC=C(C)C | 42 | 10 | 46 | 38 | 68 | 50 | 62 |  |  |  |  |  |  |  |  |  |
| C=C[C@@](C)(/C=C/c1ccc(OC(=O)CCCCCCCCCCCCCCC)cc1)CCC=C(C)C | 24 | 61 | 62 | 64 | 54 | 51 | 62 |  |  |  |  |  |  |  |  |  |
| COc1ccc(/C=C/[C@@](C)(/C=C/c2ccc(O)cc2)CCC=C(C)C)cc1 | 55 | 40 | 50 | 20 | 6 | 20 | 52 |  |  |  |  |  |  |  |  |  |
| C=C[C@@](C)(/C=C/c1ccc(OC(=O)CCCC)cc1)CCC=C(C)C | 25 | 38 | 42 | 3 | 21 | 23 | 15 |  |  |  |  |  |  |  |  |  |
| C=C[C@@](C)(/C=C/c1ccc(O)cc1)CC/C=C(/C)C=O | 12 | 35 | 51 | 22 | 53 | 40 | 54 |  |  |  |  |  |  |  |  |  |
| CC(C)=CCC[C@@](C)(/C=C/c1ccc(N)cc1)/C=C/c1ccc(O)cc1 | 48 | 57 | 59 | 16 | 28 | 27 | 51 | 28 | 33 | 15 | 8 | 14 | 5 | 32 | 46 | 32 |
| COc1ccc(/C=C/[C@@](C)(/C=C/c2ccc(O)cc2)CCC=C(C)C)cc1CO | 42 | 41 | 39 | 38 | 34 | 36 | 58 |  |  |  |  |  |  |  |  |  |
| C=C[C@@](C)(/C=C/c1ccc(OC(=O)CC)cc1)CCC=C(C)C | 23 | 42 | 54 | 52 | 63 | 48 | 60 |  |  |  |  |  |  |  |  |  |
| COc1ccc(/C=C/C(C)(/C=C/c2ccc(OC)cc2)CCC=C(C)C)cc1 | 13 | 15 | 29 | 25 | 27 | 11 | 62 |  |  |  |  |  |  |  |  |  |
| CC[C@](C)(CCCC(C)C)CCc1ccc(O)c(I)c1 | 40 | 12 | 8 | 11 | 21 | 43 | 58 |  |  |  |  |  |  |  |  |  |
| C=C[C@@](C)(/C=C/c1ccc(OC)cc1)CCC=C(C)C | 18 | 12 | 44 | 37 | 30 | 43 | 45 | 37 | 34 | 31 | 29 | 23 | 28 | 29 | 40 | 22 |
| CC(C)=CCC[C@](C)(/C=C/c1ccc(O)cc1)/C=C/c1ccc(F)cc1 | 28 | 31 | 33 | 29 | 37 | 43 | 60 |  |  |  |  |  |  |  |  |  |
